Measurements published in ChEMBL document CHEMBL2331277, “Design, synthesis and pharmacological evaluation of omeprazole-like agents with anti-inflammatory activity” (2013).

Experiments:
[1] = system: Rattus norvegicus; assay: Antiulcerogenic activity in pylorus ligation-induced gastric ulcer Sprague-Dawley rat model assessed as pH of gastric juice at 3.6 mg/kg, po for 3 days (Rvb =2.60 +/-0.55 ); assay type: functional
[2] = system: Rattus norvegicus; assay: Antiulcerogenic activity in pylorus ligation-induced gastric ulcer Sprague-Dawley rat model assessed as volume of gastric juice at 3.6 mg/kg, po for 3 days (Rvb =5.96 +/-0.80 ml ); assay type: functional
[3] = system: Rattus norvegicus; assay: Antiulcerogenic activity in pylorus ligation-induced gastric ulcer Sprague-Dawley rat model assessed as stomach peptic activity measuring tyrosine release for 4 hrs at 3.6 mg/kg, po for 3 days (Rvb =5.70 +/-2.40 ug/ml ); assay type: functional
How it was run: (§1)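 Pylorus-ligated rat model as above (3-day oral dosing, 3.6 or 7.2 mg/kg, 5 h ligation). Gastric juice sample (0.1 ml) was incubated with 2.9 ml acid hemoglobin substrate (2.5 g/100 ml, pH 2.2) for 30 min at 37 °C. Reaction was stopped with ice-cold 0.6 M TCA and centrifuged. Liberated amino acids were read by Lowry, expressed as µg tyrosine/ml.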

[4] = system: Rattus norvegicus; assay: Antiulcerogenic activity in pylorus ligation-induced gastric ulcer Sprague-Dawley rat model assessed as stomach H+/K+-ATPase activity measuring Pi release per hour per mg protein at 3.6 mg/kg, po for 3 days (Rvb =11.44 +/-1.5 umol ); assay type: functional
[5] = system: Mus musculus; assay: Antiulcerogenic activity in ethanol-induced gastric ulcer Swiss albino mouse model assessed as inhibition of ulceration at 3.6 mg/kg administered intragastrically for 3 days relative to control; assay type: functional; details: Stomach, po, 72 h, route intragastric
How it was run: (§2)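 Mice, n = 6 per group, given 3.6 or 7.2 mg/kg, omeprazole 3.6 mg/kg, or vehicle (0.25% w/v carboxymethyl cellulose) for 3 days. After a 24 h fast, 90% ethanol (10 ml/kg) was given intragastrically. Animals were killed 1 h later. Stomachs were opened along the greater curvature and lesion lengths measured under a microscope.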

[6] = system: Mus musculus; assay: Antiulcerogenic activity in ethanol-induced gastric ulcer Swiss albino mouse model assessed as lesion length at 3.6 mg/kg administered intragastrically for 3 days; assay type: functional, Stomach; details: route intragastric; how it was run: as §2
[7] = system: Rattus norvegicus; assay: Antiulcerogenic activity in pylorus ligation-induced gastric ulcer Sprague-Dawley rat model assessed as pH of gastric juice at 7.2 mg/kg, po for 3 days (Rvb =2.60 +/-0.55 ); assay type: functional
[8] = system: Rattus norvegicus; assay: Antiulcerogenic activity in pylorus ligation-induced gastric ulcer Sprague-Dawley rat model assessed as volume of gastric juice at 7.2 mg/kg, po for 3 days (Rvb =5.96 +/-0.80 ml ); assay type: functional
[9] = system: Rattus norvegicus; assay: Antiulcerogenic activity in pylorus ligation-induced gastric ulcer Sprague-Dawley rat model assessed as stomach peptic activity measuring tyrosine release for 4 hrs at 7.2 mg/kg, po for 3 days (Rvb =5.70 +/-2.40 ug/ml ); assay type: functional; how it was run: as §1
[10] = system: Rattus norvegicus; assay: Antiulcerogenic activity in pylorus ligation-induced gastric ulcer Sprague-Dawley rat model assessed as stomach H+/K+-ATPase activity measuring Pi release per hour per mg protein at 7.2 mg/kg, po for 3 days (Rvb =11.44 +/-1.5 umol ); assay type: functional
[11] = system: Mus musculus; assay: Antiulcerogenic activity in ethanol-induced gastric ulcer Swiss albino mouse model assessed as inhibition of ulceration at 7.2 mg/kg administered intragastrically for 3 days relative to control; assay type: functional; details: Stomach, po, 72 h, route intragastric; how it was run: as §2
[12] = system: Mus musculus; assay: Antiulcerogenic activity in ethanol-induced gastric ulcer Swiss albino mouse model assessed as lesion length at 7.2 mg/kg administered intragastrically for 3 days; assay type: functional, Stomach; details: route intragastric; how it was run: as §2
[13] = system: Rattus norvegicus; assay: Antiinflammatory activity against carrageenan-induced paw edema in Sprague-Dawley rat assessed as inhibition of paw volume at 30 mg/kg, po measured 180 mins post challenge by plethysmometer; assay type: functional; details: 3 h
[14] = system: Rattus norvegicus; assay: Antiinflammatory activity against carrageenan-induced paw edema in Sprague-Dawley rat assessed as paw volume at 30 mg/kg, po measured 120 mins post challenge by plethysmometer (reference value: 1.13 +/- 0.04 ml); assay type: functional
[15] = system: Rattus norvegicus; assay: Antiinflammatory activity against carrageenan-induced paw edema in Sprague-Dawley rat assessed as paw volume at 30 mg/kg, po measured 60 mins post challenge by plethysmometer (reference value: 0.90 +/- 0.03 ml); assay type: functional
[16] = system: Rattus norvegicus; assay: Antiinflammatory activity against carrageenan-induced paw edema in Sprague-Dawley rat assessed as inhibition of paw volume at 20 mg/kg, po measured 180 mins post challenge by plethysmometer; assay type: functional; details: 3 h
[17] = system: Rattus norvegicus; assay: Antiinflammatory activity against carrageenan-induced paw edema in Sprague-Dawley rat assessed as paw volume at 20 mg/kg, po measured 120 mins post challenge by plethysmometer (reference value: 1.13 +/- 0.04 ml); assay type: functional
[18] = system: Rattus norvegicus; assay: Antiinflammatory activity against carrageenan-induced paw edema in Sprague-Dawley rat assessed as paw volume at 20 mg/kg, po measured 60 mins post challenge by plethysmometer (reference value: 0.90 +/- 0.03 ml); assay type: functional
[19] = system: Rattus norvegicus; assay: Antiinflammatory activity against carrageenan-induced paw edema in Sprague-Dawley rat assessed as inhibition of paw volume at 10 mg/kg, po measured 180 mins post challenge by plethysmometer; assay type: functional; details: 3 h
[20] = system: Rattus norvegicus; assay: Antiinflammatory activity against carrageenan-induced paw edema in Sprague-Dawley rat assessed as paw volume at 10 mg/kg, po measured 120 mins post challenge by plethysmometer (reference value: 1.13 +/- 0.04 ml); assay type: functional
[21] = system: Rattus norvegicus; assay: Antiinflammatory activity against carrageenan-induced paw edema in Sprague-Dawley rat assessed as paw volume at 10 mg/kg, po measured 60 mins post challenge by plethysmometer (reference value: 0.90 +/- 0.03 ml); assay type: functional

| SMILES | pH [1] | Activity [2] | Activity [3] | Activity [4] | inhibition in vivo at 3.6 mg/kg [5] | Activity [6] | pH [7] | Activity [8] | Activity [9] | Activity [10] | inhibition in vivo at 7.2 mg/kg [11] | inhibition in vivo at 30 mg/kg [13] | Activity [14] | Activity [15] | inhibition in vivo at 20 mg/kg [16] | Activity [17] | Activity [18] | inhibition in vivo at 10 mg/kg [19] | Activity [20] | Activity [21] | also measured |
| --- | --- | --- | --- | --- | --- | --- | --- | --- | --- | --- | --- | --- | --- | --- | --- | --- | --- | --- | --- | --- | --- |
| COc1ccc2[nH]c([S+]([O-])Cc3ncc(C)c(OC)c3C)nc2c1 (stereo not given) [OMEPRAZOLE] | 4.26 | 2.64 mL | 4.92 µg/mL | 7.1 µmol | 68.3% | 40 mm | – | – | – | – | – | – | – | – | – | – | – | – | – | – | – |
| COc1ccnc(CNc2ccc3c(c2)nc(C)n3C[C@@H](O)[C@H]2O[C@H](O)[C@@H](O)[C@H]2O)c1C | 4.1 | 2.31 mL | 4.62 µg/mL | 6.78 µmol | 57.9% | 53 mm | 4.31 | 2.24 mL | 4.34 µg/mL | 6 µmol | 66.6% | 58% | 0.64 mL | 0.63 mL | 53% | 0.68 mL | 0.68 mL | 22% | 0.88 mL | 0.68 mL | Activity [12]: 42 mm |
| O=C([O-])Cc1ccccc1Nc1c(Cl)cccc1Cl.[Na+] [DICLOFENAC SODIUM] | – | – | – | – | – | – | – | – | – | – | – | – | – | – | 73% | 0.35 mL | 0.38 mL | – | – | – | – |
| Cc1nc2cc(NCc3ccccn3)ccc2n1C[C@@H](O)[C@H]1O[C@H](O)[C@@H](O)[C@H]1O | 4.04 | 2.4 mL | 4.72 µg/mL | 6.91 µmol | 46% | 68 mm | 4.41 | 2.3 mL | 4.44 µg/mL | 6.02 µmol | 54% | 52% | 0.64 mL | 0.63 mL | 47% | 0.69 mL | 0.68 mL | 8% | 0.89 mL | 0.69 mL | Activity [12]: 58 mm |
| COc1ccnc(CNc2ccc3[nH]c(C)nc3c2)c1C | – | – | – | – | – | – | – | – | – | – | – | 55% | 0.65 mL | 0.64 mL | 52% | 0.69 mL | 0.69 mL | 11% | 0.9 mL | 0.7 mL | – |
| Cc1nc2cc(NCc3ccccn3)ccc2[nH]1 | – | – | – | – | – | – | – | – | – | – | – | 45% | 1.03 mL | 0.87 mL | 32% | 1.08 mL | 0.9 mL | 10% | 1.08 mL | 0.97 mL | – |
| COc1c(C)cnc(CNc2ccc3c(c2)nc(C)n3C[C@@H](O)[C@H]2O[C@H](O)[C@@H](O)[C@H]2O)c1C | 4.14 | 2.48 mL | 4.8 µg/mL | 7.01 µmol | 62.6% | 47 mm | 4.39 | 2.38 mL | 4.56 µg/mL | 6.62 µmol | 76.2% | 56% | 0.43 mL | 0.49 mL | 50% | 0.48 mL | 0.5 mL | 36% | 0.64 mL | 0.61 mL | Activity [12]: 30 mm |
| COc1ccnc(CNc2ccc3c(c2)nc(C)n3C[C@@H](O)[C@H]2O[C@H](O)[C@@H](O)[C@H]2O)c1OC | 4.53 | 2.56 mL | 4.79 µg/mL | 6.88 µmol | 61% | 49 mm | 4.73 | 2.39 mL | 4.54 µg/mL | 6.34 µmol | 73% | 72% | 0.38 mL | 0.41 mL | 62% | 0.4 mL | 0.44 mL | 41% | 0.52 mL | 0.53 mL | Activity [12]: 34 mm |
| COc1c(C)cnc(CNc2ccc3[nH]c(C)nc3c2)c1C | – | – | – | – | – | – | – | – | – | – | – | 53% | 0.62 mL | 0.64 mL | 49% | 0.67 mL | 0.69 mL | 10% | 0.88 mL | 0.7 mL | – |
